As a reminder, the AC50 is the concentration giving half of the maximal activity seen.

Among the data in PubChem BioAssay AID623965 (Broad Institute, 2012) are AC50 values, retold here.

The test system of this test is Candida glabrata growth in glycerol medium, OD600, 48 h. Briefly: C. glabrata glycerol-medium growth inhibitors tested alone – glycerol carbon source, dry powder, plate reader, set 3, dose response (AID 623965). The method, boiled down:
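system = Candida glabrata yeast cells | medium = CSM synthetic medium with glycerol as carbon source | times = 48 h static incubation at 30 °C, humidified | detection = optical density at 600 nm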

Each structure is given as a SMILES string. Where “and” joins values, the source holds several entries; their conditions need not be identical. Equal entries are not always repeated.

As for `CCOC(=O)N1C(=O)C2(CCCCC2)N(c2ccccc2)C1=S`, the half-maximal activity concentration (AC50) is 33.5 nM.

`CCOC(=O)N1C(=O)C2(CCCCC2)N(c2ccc(C#N)cc2)C1=S`: the AC50 was 39.8 nM.

Consider `CCOC(=O)N1C(=O)C2(CCCCC2)N(c2cccc(C)c2)C1=S`, for which the AC50 was 38.6 nM.

As for `CCOC(=O)N1C(=O)C2(CCCCC2)N(c2ccc(F)cc2)C1=S`, the AC50 is 11.3 nM.

As to `C/C=C/[C@@H]1[C@H]2C[C@@H](C)CC[C@@H]2C(C)=C[C@H]1C(=O)c1c(O)c(-c2ccc(O)cc2)c[nH]c1=O`, the AC50 is 2940 nM.

Turning to `CCOC(=O)N1C(=O)C2(CCCCC2)N(c2ccc(Cl)cc2)C1=S`, the concentration at half-maximal activity (AC50) was 29.7 nM.

Turning to `CC1/C=C/C=C\C=C\C=C\C=C\C=C\C=C\C(O[C@H]2OC(C)C(O)C(N)C2O)CC2OC(O)(CC(O)CC(O)C(O)CCC(O)CC(O)CC(=O)OC(C)C(C)C1O)CC(O)C2C(=O)O` (stereo partly drawn), the AC50 was 1410 nM.

As to `CCOC(=O)N1C(=O)C2(CCCCC2)N(c2ccc(C)cc2)C1=S`, the AC50 was 57.6 nM and 55.3 nM.
